Calls of active or inactive are those of the source. No cut-off for these calls is given here.
System: not listed separately
Experiment: Solubility at pH 4
Type: physicochemical
Conditions: buffer

Row | Compound | solubility
1 | CC(=O)C1=NN2c3cc(F)ccc3OC[C@H]2[C@@]1(CCCN1CCN(C(C)=O)CC1)c1ccccc1 | > 4000 µg/mL

Species on record: Canis familiaris
Experiment: Induction of QTc prolongation in canine cardiovascular model at 35 uM
Type: functional, organism-based
Conditions: Canis lupus familiaris, Heart

Row | Compound | Activity
2 | CC(=O)C1=NN2c3cc(F)ccc3OC[C@H]2[C@@]1(CCCN1CCN(C(C)=O)CC1)c1ccccc1 | inactive

System: not listed separately
Experiment: Half life in dog at 0.25 mg/kg, iv
Type: ADME, organism-based, Canis lupus familiaris
Parameters: dose 0.25 mg/kg, route intravenous
Conditions: in vivo
In short: (§1)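 Cassette intravenous dosing in dogs, compounds given together as a DMSO solution at 0.25 mg/kg. Two dogs per dose, with the value being their average. Individual determinations fell within ±25% of the mean.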

Row | Compound | half-life
3 | CC(=O)C1=NN2c3cc(F)ccc3OC[C@H]2[C@@]1(CCCN1CCC(=O)N(C)CC1)c1ccccc1 | 3.9 h
4 | CC(=O)C1=NN2c3cc(F)ccc3OC[C@H]2[C@@]1(CCCN1CCNC(=O)CC1)c1ccccc1 | 2.4 h
5 | CC(=O)C1=NN2c3cc(F)ccc3OC[C@H]2[C@@]1(CCCN1CCN(C(C)=O)CC1)c1ccccc1 | 5.6 h
6 | CC(=O)C1=NN2c3cc(F)ccc3OC[C@H]2[C@@]1(CCCN1CCNCC1)c1ccccc1 | 3.5 h
7 | CC(=O)C1=NN2c3cc(C)ccc3OC[C@H]2[C@@]1(CCCN(C)C)c1ccccc1 | 8.3 h
8 | CC(=O)C1=NN2c3cc(F)ccc3OC[C@H]2[C@@]1(CCCN(C)C)c1ccccc1 | 5.7 h

System: not listed separately
Experiment: Ratio of IC50 for KB-V-1 cells to IC50 for KB-3-1 cells after 16 hrs
Type: functional, Homo sapiens
Conditions: not given
In short: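 Mitotic arrest measured in Pgp-high KB-V-1 cells (derived from parental KB-3-1 by culture with vinblastine; >500-fold higher Pgp mRNA and protein) and in parental KB-3-1 cells. 16 h incubation, 11-point half-log dilution series. Read-out is phospho-nucleolin level. The ratio is the IC50 in KB-V-1 divided by the IC50 in KB-3-1.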

Row | Compound | Ratio IC50
9 | CC(=O)C1=NN2c3cc(F)ccc3OC[C@H]2[C@@]1(CCCN1CCC(=O)N(C)CC1)c1ccccc1 | 2.6
10 | CC(=O)C1=NN2c3cc(Cl)ccc3OC[C@H]2[C@@]1(CCCN1CCN(C(C)=O)CC1)c1ccccc1 | 1.6
11 | CC(=O)C1=NN2c3cc(C)ccc3OC[C@H]2[C@@]1(CCCN1CCOCC1)c1ccccc1 | 1.4
12 | CC(=O)C1=NN2c3cc(F)ccc3OC[C@H]2[C@@]1(CCCN1CCNC(=O)CC1)c1ccccc1 | 3.3
13 | CC(=O)C1=NN2c3cc(Cl)ccc3OC[C@H]2C1(CCCN1CCOCC1)c1ccccc1 (mixture of isomers) | 1.5
14 | CC(=O)C1=NN2c3cc(F)ccc3OC[C@H]2[C@@]1(CCCN1CCNCC1)c1ccccc1 | 40
15 | CC(=O)C1=NN2c3cc(F)ccc3OC[C@H]2[C@@]1(CCCO)c1ccccc1 | 0.6
16 | CC(=O)C1=NN2c3cc(F)ccc3OC[C@H]2[C@@]1(CCCN1CCOCC1)c1ccccc1 | 0.8
17 | CC(=O)C1=NN2c3cc(C)ccc3OC[C@H]2[C@@]1(CCCN(C)C)c1ccccc1 | 2.3
18 | CC(=O)C1=NN2c3cc(F)ccc3OC[C@H]2[C@@]1(CCCN(C)C)c1ccccc1 | 2.3
19 | CC(=O)C1=NN2c3cc(F)ccc3OC[C@H]2[C@@]1(CCCN)c1ccccc1 | 1.7

Species on record: Canis familiaris
Experiment: Induction of QTc prolongation in canine cardiovascular model
Type: functional, organism-based
Conditions: Canis lupus familiaris; Heart

Row | Compound | Activity
20 | CC(=O)C1=NN(c2cc(F)ccc2F)C[C@@]1(CCCN1CCN(C(C)=O)CC1)c1ccccc1 | Active

Molecular target: Voltage-gated inwardly rectifying potassium channel KCNH2 (Homo sapiens, UniProt Q12809)
Sequence (Q12809 whole entry): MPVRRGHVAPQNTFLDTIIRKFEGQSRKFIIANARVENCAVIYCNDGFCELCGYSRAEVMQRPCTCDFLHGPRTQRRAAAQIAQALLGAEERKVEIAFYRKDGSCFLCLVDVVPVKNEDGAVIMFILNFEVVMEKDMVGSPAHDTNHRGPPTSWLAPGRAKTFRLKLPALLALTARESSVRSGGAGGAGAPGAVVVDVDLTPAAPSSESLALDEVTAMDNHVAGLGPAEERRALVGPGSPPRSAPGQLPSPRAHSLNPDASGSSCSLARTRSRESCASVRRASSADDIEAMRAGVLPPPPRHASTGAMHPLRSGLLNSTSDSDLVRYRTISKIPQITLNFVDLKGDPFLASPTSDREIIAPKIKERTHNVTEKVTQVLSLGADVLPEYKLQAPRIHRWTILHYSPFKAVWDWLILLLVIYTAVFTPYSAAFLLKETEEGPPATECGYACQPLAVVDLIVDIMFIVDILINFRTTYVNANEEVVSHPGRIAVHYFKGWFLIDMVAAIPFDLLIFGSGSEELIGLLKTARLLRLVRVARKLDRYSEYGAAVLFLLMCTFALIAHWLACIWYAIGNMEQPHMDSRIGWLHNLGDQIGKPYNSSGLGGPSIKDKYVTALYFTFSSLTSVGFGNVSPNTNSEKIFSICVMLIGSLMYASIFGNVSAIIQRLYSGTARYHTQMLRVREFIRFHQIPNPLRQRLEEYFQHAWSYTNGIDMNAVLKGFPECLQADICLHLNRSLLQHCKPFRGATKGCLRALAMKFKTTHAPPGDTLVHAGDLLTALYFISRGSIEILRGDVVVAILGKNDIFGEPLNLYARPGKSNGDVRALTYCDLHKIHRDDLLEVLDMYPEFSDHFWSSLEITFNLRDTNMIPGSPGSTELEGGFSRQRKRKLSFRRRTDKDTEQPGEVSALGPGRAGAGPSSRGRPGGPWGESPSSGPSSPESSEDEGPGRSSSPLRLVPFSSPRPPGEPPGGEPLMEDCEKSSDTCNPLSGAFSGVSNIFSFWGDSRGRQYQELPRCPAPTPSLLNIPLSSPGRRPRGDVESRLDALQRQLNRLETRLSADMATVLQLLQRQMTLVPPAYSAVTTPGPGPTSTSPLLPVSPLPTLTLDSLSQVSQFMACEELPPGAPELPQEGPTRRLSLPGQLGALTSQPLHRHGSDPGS
Experiment: Inhibition of hERG expressed in HEK cells
Type: toxicity, cell-based, HEK293
Conditions: not given

Row | Compound | IC50
21 | CC(=O)C1=NN2c3cc(F)ccc3OC[C@H]2[C@@]1(CCCN1CCC(=O)N(C)CC1)c1ccccc1 | 9600 nM
22 | CC(=O)C1=NN2c3cc(Cl)ccc3OC[C@H]2[C@@]1(CCCN1CCN(C(C)=O)CC1)c1ccccc1 | 5600 nM
23 | CC(=O)C1=NN2c3cc(C)ccc3OC[C@H]2[C@@]1(CCCN1CCOCC1)c1ccccc1 | 6300 nM
24 | CC(=O)C1=NN2c3cc(F)ccc3OC[C@H]2[C@@]1(CCCN1CCNC(=O)CC1)c1ccccc1 | 17000 nM
25 | CC(=O)C1=NN2c3cc(Cl)ccc3OC[C@H]2C1(CCCN1CCOCC1)c1ccccc1 (mixture of isomers) | 3300 nM
26 | CC(=O)C1=NN2c3cc(F)ccc3OC[C@H]2[C@@]1(CCCN1CCNCC1)c1ccccc1 | 4600 nM
27 | CC(=O)C1=NN2c3cc(F)ccc3OC[C@H]2[C@@]1(CCCO)c1ccccc1 | 18000 nM
28 | CC(=O)C1=NN2c3cc(F)ccc3OC[C@H]2[C@@]1(CCCN1CCOCC1)c1ccccc1 | 6100 nM
29 | CC(=O)C1=NN2c3cc(C)ccc3OC[C@H]2[C@@]1(CCCN(C)C)c1ccccc1 | 2400 nM
30 | CC(=O)C1=NN2c3cc(F)ccc3OC[C@H]2[C@@]1(CCCN(C)C)c1ccccc1 | 5940 nM
31 | CC(=O)C1=NN2c3cc(F)ccc3OC[C@H]2[C@@]1(CCCN)c1ccccc1 | 940 nM

System: A2780
Experiment: Mitotic arrest in human A2780 cells assessed as G2/M block after 16 hrs
Type: functional, cell-based
Conditions: A2780, 16 h
In short: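 A2780 human ovarian carcinoma cells treated 16 h across a 7-point half-log dilution series. Mitosis-specific nucleolin phosphorylation read by electrochemiluminescence: total nucleolin captured on beads via anti-nucleolin antibody, phospho-nucleolin detected with a phospho-specific IgM plus ruthenium-labelled anti-mouse IgM. EC50 is the mean of at least two independent determinations.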

Row | Compound | EC50
32 | CC(=O)C1=NN2c3cc(F)ccc3OC[C@H]2[C@@]1(CCCN1CCC(=O)N(C)CC1)c1ccccc1 | 4.8 nM
33 | CC(=O)C1=NN2c3cc(Cl)ccc3OC[C@H]2[C@@]1(CCCN1CCN(C(C)=O)CC1)c1ccccc1 | 9 nM
34 | CC(=O)C1=NN2c3cc(C)ccc3OC[C@H]2[C@@]1(CCCN1CCOCC1)c1ccccc1 | 11 nM
35 | CC(=O)C1=NN2c3cc(F)ccc3OC[C@H]2[C@@]1(CCCN1CCNC(=O)CC1)c1ccccc1 | 6.9 nM
36 | CC(=O)C1=NN2c3cc(Cl)ccc3OC[C@H]2[C@@]1(CCCN(C)C)c1ccccc1 | 4.8 nM
37 | CC(=O)C1=NN2c3cc(Cl)ccc3OC[C@H]2C1(CCCN1CCOCC1)c1ccccc1 (mixture of isomers) | 13 nM
38 | CC(=O)C1=NN2c3cc(F)ccc3OC[C@H]2[C@@]1(CCCN1CCN(C(C)=O)CC1)c1ccccc1 | 5 nM
39 | CC(=O)C1=NN2c3cc(F)ccc3OC[C@H]2[C@@]1(CCCN1CCNCC1)c1ccccc1 | 5 nM
40 | CC(=O)C1=NN2c3cc(F)ccc3OC[C@H]2[C@@]1(CCCO)c1ccccc1 | 11 nM
41 | CC(=O)C1=NN2c3cc(F)ccc3OC[C@H]2[C@@]1(CCCN1CCOCC1)c1ccccc1 | 4.4 nM
42 | CC(=O)C1=NN2c3cc(C)ccc3OC[C@H]2[C@@]1(CCCN(C)C)c1ccccc1 | 6.4 nM
43 | CC(=O)C1=NN2c3cc(F)ccc3OC[C@H]2[C@@]1(CCCN(C)C)c1ccccc1 | 7.4 nM
44 | CC(=O)C1=NN2c3cc(F)ccc3OC[C@H]2[C@@]1(CCCN)c1ccccc1 | 2.5 nM

System: not listed separately
Experiment: Clearance in dog at 0.25 mg/kg, iv
Type: ADME, organism-based, Canis lupus familiaris
Parameters: dose 0.25 mg/kg, route intravenous
Conditions: in vivo
In short: as §1

Row | Compound | clearance
45 | CC(=O)C1=NN2c3cc(F)ccc3OC[C@H]2[C@@]1(CCCN1CCC(=O)N(C)CC1)c1ccccc1 | 11 mL/min/kg
46 | CC(=O)C1=NN2c3cc(F)ccc3OC[C@H]2[C@@]1(CCCN1CCNC(=O)CC1)c1ccccc1 | 15 mL/min/kg
47 | CC(=O)C1=NN2c3cc(F)ccc3OC[C@H]2[C@@]1(CCCN1CCN(C(C)=O)CC1)c1ccccc1 | 14 mL/min/kg
48 | CC(=O)C1=NN2c3cc(F)ccc3OC[C@H]2[C@@]1(CCCN1CCNCC1)c1ccccc1 | 40 mL/min/kg
49 | CC(=O)C1=NN2c3cc(C)ccc3OC[C@H]2[C@@]1(CCCN(C)C)c1ccccc1 | 37 mL/min/kg
50 | CC(=O)C1=NN2c3cc(F)ccc3OC[C@H]2[C@@]1(CCCN(C)C)c1ccccc1 | 52 mL/min/kg

Molecular target: T1, Kinesin-like protein KIF11 (Homo sapiens, UniProt P52732)
T1 sequence (P52732 whole entry): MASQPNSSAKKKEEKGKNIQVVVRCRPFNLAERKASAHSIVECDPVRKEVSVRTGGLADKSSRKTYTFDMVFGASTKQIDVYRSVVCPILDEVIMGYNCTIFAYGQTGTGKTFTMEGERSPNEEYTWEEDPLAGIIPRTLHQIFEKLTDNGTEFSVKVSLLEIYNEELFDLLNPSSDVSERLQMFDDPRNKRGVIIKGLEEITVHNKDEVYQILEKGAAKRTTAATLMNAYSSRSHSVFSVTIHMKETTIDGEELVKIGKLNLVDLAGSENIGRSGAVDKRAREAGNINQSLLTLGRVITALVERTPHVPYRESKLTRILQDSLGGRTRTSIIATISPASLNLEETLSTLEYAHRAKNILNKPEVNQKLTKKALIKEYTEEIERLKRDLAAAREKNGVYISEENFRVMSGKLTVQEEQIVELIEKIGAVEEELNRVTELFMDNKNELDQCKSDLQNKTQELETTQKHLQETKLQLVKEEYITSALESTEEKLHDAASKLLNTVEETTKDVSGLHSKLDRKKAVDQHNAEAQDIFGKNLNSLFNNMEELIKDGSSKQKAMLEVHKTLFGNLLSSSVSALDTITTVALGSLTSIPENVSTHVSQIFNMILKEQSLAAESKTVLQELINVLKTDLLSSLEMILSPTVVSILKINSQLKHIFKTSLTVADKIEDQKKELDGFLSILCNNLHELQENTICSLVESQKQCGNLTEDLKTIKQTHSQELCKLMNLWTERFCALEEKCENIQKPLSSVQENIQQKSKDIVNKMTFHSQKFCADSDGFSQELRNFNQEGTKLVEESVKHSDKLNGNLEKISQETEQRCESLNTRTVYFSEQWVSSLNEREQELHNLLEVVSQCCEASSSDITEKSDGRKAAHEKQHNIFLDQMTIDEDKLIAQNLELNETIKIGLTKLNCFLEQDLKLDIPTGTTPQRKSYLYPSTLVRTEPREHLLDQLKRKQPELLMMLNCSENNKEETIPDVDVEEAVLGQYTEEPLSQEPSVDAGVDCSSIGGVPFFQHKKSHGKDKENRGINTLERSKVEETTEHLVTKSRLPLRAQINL
Experiment: Inhibition of kinesin spindle protein
Conditions: not given

Row | Compound | IC50
51 | CC(=O)C1=NN2c3cc(F)ccc3OC[C@H]2[C@@]1(CCCN1CCC(=O)N(C)CC1)c1ccccc1 | 0.9 nM
52 | CC(=O)C1=NN2c3cc(Cl)ccc3OC[C@H]2[C@@]1(CCCN1CCN(C(C)=O)CC1)c1ccccc1 | 1 nM
53 | CC(=O)C1=NN2c3ccccc3OC[C@H]2[C@H]1c1ccccc1 | 800 nM
54 | CC(=O)C1=NN2c3cc(C)ccc3OC[C@H]2[C@@]1(CCCN1CCOCC1)c1ccccc1 | 1 nM
55 | CC(=O)C1=NN2c3cc(F)ccc3OC[C@H]2[C@@]1(CCCN1CCNC(=O)CC1)c1ccccc1 | 1.5 nM
56 | CC(=O)C1=NN2c3cc(F)ccc3OC[C@H]2[C@H]1c1ccccc1 | 155 nM
57 | CC(=O)C1=NN2c3cc(Cl)ccc3OC[C@H]2[C@@]1(CCCN(C)C)c1ccccc1 | 1 nM
58 | CC(=O)C1=NN2c3cc(Cl)ccc3OC[C@H]2C1(CCCN1CCOCC1)c1ccccc1 (mixture of isomers) | 1.8 nM
59 | CC(=O)C1=NN2c3cc(F)ccc3OC[C@H]2[C@@]1(CCCN1CCN(C(C)=O)CC1)c1ccccc1 | 1.6 nM
60 | CC(=O)C1=NN2c3cc(F)ccc3OC[C@H]2[C@@]1(CCCN1CCNCC1)c1ccccc1 | 4.3 nM
61 | CC(=O)C1=NN2c3cc(F)ccc3OC[C@H]2[C@@]1(CCCO)c1ccccc1 | 5.2 nM
62 | CC(=O)C1=NN2c3cc(F)ccc3OC[C@H]2[C@@]1(CCCN1CCOCC1)c1ccccc1 | 0.4 nM
63 | CC(=O)C1=NN2c3cc(C)ccc3OC[C@H]2[C@@]1(CCCN(C)C)c1ccccc1 | 1.8 nM
64 | CC(=O)C1=NN2c3cc(F)ccc3OC[C@H]2[C@@]1(CCCN(C)C)c1ccccc1 | 1.6 nM
65 | CC(=O)C1=NN(c2cc(F)ccc2F)C[C@@]1(CCCN1CCN(C(C)=O)CC1)c1ccccc1 | 3 nM
66 | CC(=O)C1=NN2c3cc(F)ccc3OC[C@H]2[C@@]1(CCCN)c1ccccc1 | 0.5 nM

Reference: ChEMBL document CHEMBL1139825, “Kinesin spindle protein (KSP) inhibitors. Part 7: Design and synthesis of 3,3-disubstituted dihydropyrazolobenzoxazines as potent inhibitors of the mitotic kinesin KSP” (Bioorg Med Chem Lett, 2007)
